High-throughput results deposited in PubChem BioAssay by several laboratories.
Hits are enriched below; roughly 4.9% of the tested compounds scored in any of these assays.
Lipid droplet = modulators of hepatic lipid droplet formation | AML12 mouse hepatocytes, oleate lipid droplets, BODIPY imaging | inhibition, % at 6.5 µM | 240,000 compounds, 0.4% hits | AID 1656;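 active = lipid droplet intensity inhibited by at least 50%, with more than 500 cells counted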
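Assay system: AML12 mouse liver cells | Compound: 6.5 µM single-point dosing | Schedule: Overnight exposure | Technique: Fluorescence imaging, 20x objective, two fields per well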
CHT inh = human CHT choline transport inhibition; Q9GZV3; CHT-expressing cells, membrane potential dye, choline response; hits give low values; B-score at 10 µM; 310,000 compounds, 0.86% hits; AID 488975;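 active = B-score over 3 SD under the library average, and starting fluorescence ratio not unusually high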;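 also: choline stimulus applied at its EC90 after an EC20 pre-addition; B-score computed on integrated fluorescence ratio after choline addition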
CHT allo act = allosteric activators of human choline transporter CHT; 310,000 compounds, 0.49% hits; B-score at 10 µM; CHT-expressing cells, membrane potential dye, choline EC20; hits give high values; LV-AA mutant CHT in HEK293 cells; Q9GZV3; AID 488977;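 active = initial fluorescence not abnormally high and integrated response B-score, plate-corrected, over 3 SD above library mean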
HSF1 inh = HSF1 inhibition. NIH3T3-HGL HSE-luciferase, MG132-induced, luminescence 8 h; hits give low values. activity change, negative = inhibition, % at 7.5 µM (by protocol). 300,000 compounds, 0.77% hits;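 active = more than half of replicate wells show activity change below -50%, luminescence cut by over half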;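 also: luciferase reports HSF-1 transcriptional activity via heat shock element; 0% = median of DMSO wells and -100% = zero luminescence signal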
PHOSPHO1 block = PHOSPHO1 (human) inhibition; recombinant PHOSPHO1, absorbance phosphatase assay; inhibition, % at 13.3 µM; AID 1565; Q8TCT1; 290,000 compounds, 1.1% hits; in the data active = inhibition above about 60%
Target sequence (Q8TCT1 whole entry, looked up): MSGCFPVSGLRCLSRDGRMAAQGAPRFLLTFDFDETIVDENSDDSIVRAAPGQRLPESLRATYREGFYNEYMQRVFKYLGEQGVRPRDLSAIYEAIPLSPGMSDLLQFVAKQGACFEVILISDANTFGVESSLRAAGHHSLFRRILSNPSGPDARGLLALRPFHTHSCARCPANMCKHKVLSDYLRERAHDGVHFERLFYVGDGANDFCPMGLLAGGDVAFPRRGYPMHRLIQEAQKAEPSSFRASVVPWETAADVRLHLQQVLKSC
HSF-1 act = increases HSF-1 driven luciferase reporter signal; 300,000 compounds, 1.7% hits; activation, % at 9 µM; NIH3T3-HGL HSF-1 luciferase reporter, MG132, 8 h; 100% = twice DMSO control signal;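 active = mean replicate activation of at least 50% with a set share of replicates each reaching 50%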;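 also: 0% = median of the neutral control wells and 100% = twice that signal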
An asterisk follows results filed as active; i = inactive; ? = inconclusive; · = no result given.

SMILES	Lipid droplet	CHT inh	CHT allo act	HSF1 inh	PHOSPHO1 block	HSF-1 act
Cn1cc([N+](=O)[O-])c(C(=O)Nc2nc(-c3ccc(Cl)cc3)cs2)n1	-15.2	i	i	102.0	-4.0	140.5*
CCOCCCNC(=S)NCCCNc1nc2c(C)cc(C)cc2cc1C#N	-8.3	·	·	·	32.4	·
CC(=O)N1CCN(c2nc(-c3ccco3)c3c(c2C#N)CC(C)(C)SC3)CC1	·	i	i	-1.5	86.5*	0.3
Cc1ccc(Cn2c(SCC(N)=O)nc3c2c(=O)n(C)c(=O)n3C)cc1	-5.5	i	i	1.5	3.5	-7.3
COC(=O)C1=C(C(=O)OC)[C@@H]2N(Cc3ccccc3)c3ccccc3[C@@]23C[C@@H](C(=O)OC)N(C(=O)c2ccc(Br)cc2)C3=N1	-2.4	i	i	-68.3*	4.0	-71.1
CC1=CC(C)(C)N(C(=O)Nc2ccccc2)c2ccccc21	10.0	i	i	13.0	-7.7	2.3
Cc1ccc(C23CC4CC(CC(C(=O)OCC(=O)N(C)C)(C4)C2)C3)cc1	2.4	i	i	8.5	11.4	-2.1
Cc1ccc(/C=N/Nc2ccc(C(=O)O)cc2)s1	2.6	i	i	-75.7*	-70.4	-78.6
O=C(CSc1nc2ccc(S(=O)(=O)N3CCOCC3)cc2[nH]1)N1CCOCC1	-0.5	i	i	-11.4	67.0*	-18.6
O=C(CSc1nnc(-c2ccccc2Cl)o1)Oc1ccc(Br)cc1	5.9	i	i	-13.0	4.9	-9.5
Cc1nnc(SCc2ccc(C(=O)O)cc2)s1	16.8	i	i	-9.7	-1.2	-3.4
COc1ccc(C2CC(c3cccs3)=Nc3ccccc3S2)cc1 (configuration not stated)	-10.9	i	i	13.5	-26.0	19.5
O=C(CSc1nnc2c(n1)[nH]c1ccccc12)Nc1ccc(S(=O)(=O)Nc2ncccn2)cc1	40.3	·	·	-5.4	0.6	13.5
COc1ccc(-c2cc(C(F)F)n3ncc(C(=O)Nc4ccc(C(=O)N5CCOCC5)cc4)c3n2)cc1	8.3	i	i	2.8	-2.7	-0.5
Cc1cccc2sc(N(CCCN3CCOCC3)C(=O)CS(=O)(=O)c3ccc(F)cc3)nc12	·	i	i	7.3	·	14.2
O=C(c1ccc(Cl)c(S(=O)(=O)N2CCCCCC2)c1)N1CCOCC1	2.3	i	i	-7.8	24.6	1.9
O=C(NCc1cnc2ccccn12)C1CCC(=O)N(Cc2ccccc2F)C1 (configuration not stated)	-1.3	i	i	0.1	65.8*	-2.8
Clc1ccc(-c2noc(/C=C/c3ccccc3)n2)cc1	9.1	i	i	20.7	43.0	39.2
CC1(C)C=C2C(=NN(c3ccccc3)C(N)=C2C#N)CO1	2.6	i	i	-70.9*	·	-78.1
Cc1ccc(C)c(-n2c(-c3cccnc3)n[nH]c2=S)c1	-5.9	i	i	-4.5	12.6	-13.8
Fc1cccc(Cl)c1-c1nnc2ccc3ccccc3n12	17.6	i	i	-12.2	5.6	-4.3
Cn1ccnc1SCC(=O)NC1CCCCC1	·	i	i	·	62.5*	·
COC(=O)CCC(=O)NNC(=O)CCC(=O)Nc1cccc(Cl)c1C	-2.8	i	i	2.4	-5.9	-11.0
CCOC(=O)C(=CNc1ccc(Cl)cn1)C(=O)OCC	18.6	i	i	-8.7	15.7	-14.9
Cc1ccc(/C=C/C(=O)Nc2ccccc2C(N)=O)cc1	6.8	i	i	17.8	-0.5	59.1*
SMILES	Lipid droplet	CHT inh	CHT allo act	HSF1 inh	PHOSPHO1 block	HSF-1 act
COc1cc(C(=O)Nc2ccc(Nc3ccccc3)cc2)cc(OC)c1OC	7.1	i	i	25.2	-6.3	57.9*
COC(=O)Nc1sc2c(c1C(=O)NCc1ccco1)CCCC2	-3.1	i	i	8.2	1.2	-6.2
Cc1c(C#N)c(O)[nH]c(=O)c1N=Nc1ccc(Br)cc1C(=O)O	-4.2	i	i	-6.2	28.0	-2.2
CCOC(=O)N1CCN(C(=O)CN2C(=O)COc3ccc(S(=O)(=O)N4CCOCC4)cc32)CC1	-2.7	i	i	30.6	19.1	58.3*
Nc1nc2ccccc2n1CCOc1ccccc1Cl	·	-13.9*	i	1.2	33.1	-2.4
CC(OC(=O)/C=C/c1ccc2ccccc2n1)C(=O)NCc1ccccc1 (configuration not stated)	·	i	i	79.8	·	121.7*
Cc1ccc(/C=C2/C(=O)ON=C2c2ccccc2)o1	-2.2	i	i	34.4	12.2	86.1*
CC1(C)CC(=O)C2=C(C1)Nc1[nH]c(=S)[nH]c(=O)c1C2c1ccccc1 (configuration not stated)	·	i	i	·	96.3*	·
CC(=O)Cn1cnc2c(cnn2-c2ccc(C)c(C)c2)c1=O	16.3	i	i	7.4	33.0	59.0*
COc1ccc(-n2nnnc2S(=O)(=O)CC(=O)N2CCCCC2)cc1	·	i	i	·	-9.3	·
Cc1cccn2cc(-c3ccc(Cl)cc3)nc12	-3.8	i	i	7.7	38.8	34.1
O=C(Nc1ccc(Br)cn1)c1ccc(Cl)s1	-11.2	i	i	35.5	40.9	?
CCOC(=O)C1=C(CSc2nc3c(cc2C#N)CN(C)CC3)OC(N)=C(C#N)C1c1ccc(Cl)cc1 (configuration not stated)	·	i	i	6.3	66.7*	12.8
O=C(Nc1cccc(S(=O)(=O)N2CCCCC2)c1)c1ccccn1	7.1	i	i	2.2	-9.8	-5.2
Clc1ccc(SCc2cn3ccccc3n2)cc1	2.5	i	i	56.5	1.4	78.0*
COc1cccc(Nc2nc(-c3sc(NC(=O)CC(C)C)nc3C)cs2)c1	·	i	i	7.4	103.5*	7.5
O=C(NC(Cc1c[nH]c2ccccc12)C(=O)N/N=C/c1cccnc1)c1cccs1 (configuration not stated)	·	i	i	1.6	33.5	10.2
CN(CC(=O)Nc1ccc(S(N)(=O)=O)cc1)Cc1ccccc1F	25.4	i	i	4.6	0.2	15.3
O=C(Nc1ccc2oc(=O)ccc2c1)c1ccc2ccccc2c1	-15.2	i	i	17.2	23.0	59.9*
C/C(=N\NC(=O)c1ccc(Br)cc1)C1C(=O)c2ccccc2C1=O	-15.2	-6.93*	i	9.4	21.0	-2.1
CCC(=O)N1CCN(c2ccc(Cl)cc2NC(=O)c2ccc(Br)o2)CC1	·	i	i	8.4	·	9.3
OCCNCc1c(OCc2ccc(Cl)cc2)ccc2ccccc12	23.0	i	i	26.2	28.4	62.2*
CC(C)c1ccc(C(C)NCCS(=O)(=O)c2ccc(Br)cc2)cc1 (configuration not stated)	8.0	i	i	2.4	25.0	-1.9
COc1ccccc1NC(=O)CN1C(=O)COc2ccc(S(=O)(=O)N3CCC(C)CC3)cc21	-1.5	i	i	9.1	52.6	17.2
CCS(=O)(=O)c1ccc(N=Nc2ccc(O)c3ncccc23)c(OC)c1	-2.6	·	·	-59.9*	13.6	-56.8
